# A selection: hits, their analogues and other compounds. The true share with any hit is near 3.1%.
# CSC inhib: cancer stem cell viability inhibitors, primary screen, luminescence. cancer stem cell-like cells viability. inhibition, % at 7.5 µM. 300,000 tested, 1.1% active. AID 2717, 2010; in the data active means inhibition above about 75%; inconclusive means no clear call, values can overlap the other calls; tested in HMLE shEcad cells
# HIF act: HIF pathway transcriptional activators, primary screen, cell-based, U2OS HRE-luciferase, luminescence; activation, % at 7.5 µM (by protocol); 300,000 tested, 0.32% active; AID 1910, 2009; U2OS HRE-luciferase reporter; normalized: DMSO 0%, desferrioxamine 100%;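 active means mean activation of at least 10% of the iron chelator positive control signal, with at least half of replicates also reaching 10%; inconclusive means mean and replicate majority disagree about reaching 10%; inactive means mean and most replicates under 10%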
# Calb FLC: C. albicans growth inhibition with fluconazole, primary screen, CaCi-2 strain, Alamar Blue fluorescence; growth inhibition, % (test concentration not listed); 300,000 tested, 0.57% active; C. albicans CaCi-2 (fluconazole-resistant clinical isolate) + fluconazole, 48 h;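 active means growth inhibition above about 58% in most replicates, limit read from the data, passing the limit was not always enough; inconclusive means exactly half the replicates above a set limit; inactive means most replicates below a set limit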;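 further: all wells also contain fluconazole at 8 µg/ml as a sub-toxic cotreatment; 0% = median of DMSO wells and 100% = median of geldanamycin control wells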
# PolyA inh: polyadenylation inhibitors in yeast reporter cells, primary screen, luminescence, S. cerevisiae. S. cerevisiae SKY197-pL101 polyadenylation reporter, beta-gal luminescence; efflux-impaired pdr1/pdr3 knockout yeast; score 100 = 6 SD above DMSO. activity score, % at 12 µM. 300,000 tested, 0.02% active;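 active means lowest replicate activity score at least 50, where 100 means six control SD above control mean; inconclusive means lowest score under 50 but half or more replicates reach 50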;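 further: yeast exposed to compound for 9 h at 30 °C; higher score means more reporter readthrough which indicates perturbed polyadenylation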
# Beta apoptosis: inhibitors of cytokine-induced beta cell apoptosis, primary screen, luminescence; protection from apoptosis, % (no concentration beside the values); AID 435005, 2010; 300,000 tested, 0.8% active; INS-1E cytokine-induced death, ATP luminescence, 48 h; percent of positive-control rescue, neutral wells zero;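 active means Every replicate reaches about 75%, or at least half do and their mean reaches it too, limit read from the data; inconclusive means At least half of replicates reach the limit but their mean does not; inactive means Under half of replicates reach the limit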;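 further: 0% = cytokine-treated negative control wells and 100% = positive control rescue; higher means more ATP so stronger rescue from cytokine killing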
# T cruzi inh: inhibitors of intracellular T. cruzi growth, primary screen, luminescence, NIH3T3 host cells; inhibition, % (test concentration not listed); T. cruzi beta-gal in NIH3T3, 90 h; 300,000 tested, 1.4% active; AID 1885, 2009;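 active means mean inhibition across valid replicates above about 55%, limit read from the data; inconclusive means mean below that limit but half or more replicates reach it; inactive means mean below it, under half of replicates reach it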;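 further: signal also drops with host cell toxicity which is not excluded here; 0% = plate median of DMSO wells and 100% = zero luminescence signal; higher percent means less beta-gal luminescence so fewer parasites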
#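 Assay system: NIH/3T3 fibroblasts plus reporter T. cruzi. Amount: NIH/3T3 cells, 5,000 per well. Buffer or medium: DMEM, 2% fetal bovine serum. Doses: compound pinned at 50 nL/well, DMSO. Schedule: ≥90 h infection period, 3 h prior cell attachment. Signal: luminescent β-galactosidase signal after 60 min lysis. Read-out: parasite load inhibition, %.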
# An asterisk follows results filed as active; ? = inconclusive; nt = not tested or not shown.
SMILES,CSC inhib,HIF act,Calb FLC,PolyA inh,Beta apoptosis,T cruzi inh
C=C1C(=O)O[C@@H]2C[C@@H](C)[C@@H]3C=CC(=O)[C@@]3(C)[C@@H](OC(=O)CC(=O)O[C@H]3[C@@H]4C(=C)C(=O)O[C@@H]4C[C@@H](C)[C@@H]4C=CC(=O)[C@]43C)[C@H]12,122*,-6,27,6,132*,51
O=C1C(=O)c2ccccc2-c2ccccc21,107*,-4,nt,-17,121*,39
O=C(NCc1cccnc1)Nc1ccc([N+](=O)[O-])cc1,-1,0,5,-8,81*,2
Cc1cc(C)cc(N2C(=O)NC(=O)/C(=C/c3cccn3-c3ccc(Cl)cc3)C2=O)c1,75*,0,-4,-4,-7,-21
N#CC(C#N)=C(C#N)c1ccc(Nc2ccccc2)cc1,93*,-2,6,-6,nt,-24
Oc1c(Br)cc(Br)cc1Br,-10,nt,nt,nt,-1,nt
COc1cc(CN2CCN(c3cc(C)ccc3C)CC2)ccc1O,-5,0,-20,3,108*,-7
CCCCC/C=C\C/C=C\C/C=C\C/C=C\CCCC(=O)Nc1ccc(O)cc1,85*,0,20,7,nt,20
N[C@@H]1CCCC[C@H]1N.O=C(O)C(=O)O.[Pt],12,0,-12,13,87*,-16
NC(=O)c1cn(C2OC(CO)C(O)C2O)c2ncnc(N)c12 (stereo not given),-5,-3,-1,6,nt,57*
Cc1ccccc1NP(=O)(Oc1ccccc1F)Oc1ccccc1F,2,0,-19,-7,-4,3
CC1(C)C(C(=O)N2CCN(c3ccc(Cl)cc3)CC2)C1(C)C,0,0,nt,19,7,13
COc1ccc(N/N=C/c2c(O)n(-c3cccc(C)c3)c(=O)[nH]c2=O)cc1,95*,0,114*,-5,-10,-5
CCCCn1c(=O)c(C(=O)Nc2ccccc2)c(O)c2ccccc21,45,-1,-36,-18,22,-5
CC1CCC/C=C/C2CC(O)CC2C(O)/C=C/C(=O)O1 (stereo not given),131*,-3,-1,-9,99*,40
Cc1ccc(N2C(=O)NC(=O)/C(=C\C=C\c3ccco3)C2=O)cc1,79*,2,-6,-6,40,-23
Cc1cc(Br)c(NC(=O)CN2CC=C(c3ccccc3)CC2)c(Br)c1,nt,0,-6,9,-4,72*
CC(=O)OC(C)(C)/C=C/C(=O)[C@](C)(O)C1[C@H](O)C[C@@]2(C)C3CC=C4C(C[C@H](O)C(=O)C4(C)C)[C@]3(C)C(=O)C[C@]12C (stereo not given in full),70,nt,nt,nt,58,nt
COc1ccc(CN2CCN(C(=O)COc3ccc4ccccc4c3)CC2)c(OC)c1,9,0,19,6,-2,24
COC(=O)C1CN(C#N)N(c2ccc(Cl)cc2)C12c1ccccc1-c1ccccc12 (stereo not given),-11,-4,1,-74,112*,43
Oc1ccccc1-[n+]1c(-c2ccccc2)cc(-c2ccccc2)cc1-c1ccccc1,16,-2,2,-7,42,23
Cc1ccc(N2C(=O)NC(=O)/C(=C\C=C\c3ccco3)C2=O)cc1C,53,0,-5,7,97*,-8
CCCNC(=O)N1[C@H]2CC[C@@H]1C(C(=O)OC)=C(c1cc3ccccc3s1)C2,-10,0,-2,-14,2,-2
C=C1C(=O)O[C@H]2[C@H]1[C@H](OC(=O)CC(=O)O[C@@H]1C[C@@H](C)[C@@H]3C=CC(=O)[C@@]3(C)[C@H]3OC(=O)C(=C)[C@H]13)C[C@@H](C)[C@H]1C=CC(=O)[C@]12C,-11,1,2,0,43,-27
CCC(=NCCCN(CC)CC)c1c(O)n(C2CCCCC2)c(=O)[nH]c1=O,-9,0,-19,3,-1,66*
SMILES,CSC inhib,HIF act,Calb FLC,PolyA inh,Beta apoptosis,T cruzi inh
COc1ccc(C(=O)O/N=C(/C(N)=O)P(=O)(OC(C)C)OC(C)C)cc1,-6,1,15,-4,-3,10
CCN(CC)c1ccc(CN(C)CCc2ccc(OC)c(OC)c2)cc1,4,0,5,-3,-4,61*
CN1/C(=C\C=C\C2=[N+](C)c3ccc4ccccc4c3C2(C)C)C(C)(C)c2ccccc21,115*,nt,nt,nt,100*,nt
NS(=O)(=O)c1ccc(N=Cc2c(O)n(C3CCCCC3)c(=O)n(C3CCCCC3)c2=O)cc1,90*,-1,?,14,1,?
COc1ccc(-n2nc(C(=O)NCC(=O)N3CCC4(CC3)OCCO4)c3ccccc3c2=O)cc1OC,-10,1,15,14,-3,-10
O=C1C2CCN(CC2)C1Cc1ccccc1O (stereo not given),3,0,2,16,-6,-12
CCS(=O)(=O)Nc1cccc(C(=C2CCCCC2)c2cnc[nH]2)c1,-3,nt,nt,nt,-2,nt
COc1ccc(-n2c(O)c(C=NCCN(C)C)c(=O)[nH]c2=O)cc1,-4,0,-5,13,-5,-12
COc1ccc(/C=N\N=C(N)N)cc1,-4,0,7,1,-1,62*
CC(=O)O[C@H]1[C@H]2O[C@]23[C@@H]2CC[C@]4(O)C[C@@H](O)CC[C@]4(C)C2CC[C@]3(C)[C@H]1c1ccc(=O)oc1 (stereo not given in full),105*,nt,nt,nt,0,nt
COc1ccc(-n2c(CN3CCOCC3)nc3ccccc3c2=O)c(OC)c1,-16,-1,17,-5,1,-6
COC(=O)CC(NC(=S)N1CC2C[C@@H](C1)Cn1c2cccc1=O)C(=O)OC (stereo not given in full),-19,-1,-2,7,-2,-5
O=C(CN1CCN(C(=O)COc2cccc(F)c2)CC1)Nc1ccc(Cl)c(C(F)(F)F)c1,nt,nt,nt,nt,3,nt
CS(=O)(=O)c1ccc(C(=O)N2CCC(C(=O)O)(c3ccccc3)CC2)cc1,0,0,-7,-9,-3,0
C=C(C=O)CC1CC(O)[C@]2(C)OC3C[C@@H]4OC5C[C@]6(C)O[C@]7(C)CCC8OC9C[C@]%10(C)OC(/C(C)=C\CO)C(O)CC%10OC9CC(C)C8OC7CC6O[C@]5(C)C/C=C\C4OC3CC2O1 (stereo not given in full),-8,nt,nt,nt,4,nt
Cc1cccc(N2C(=O)NC(=O)/C(=C\C=C\c3ccco3)C2=O)c1,?,2,3,-20,30,-32
CCOC(=O)c1ccccc1NC(=O)c1c(O)[nH]c(=S)[nH]c1=O,-3,0,-10,14,-9,5
COc1cccc(-c2sc3ccccc3c2-c2ccc(OCCN3CCOCC3)cc2)c1,104*,nt,nt,nt,-10,nt
CC1Oc2cc3c(-c4c(O)cc(O)c5c(O)c6c(cc45)OC(C)C(C)C6=O)c(O)cc(O)c3c(O)c2C(=O)C1C (stereo not given),-3,0,-12,-7,109*,-48
